High-throughput results as filed in PubChem.
T cruzi inh: inhibitors of intracellular T. cruzi growth, primary screen, luminescence, NIH3T3 host cells; inhibition, % (no concentration beside the values); T. cruzi beta-gal in NIH3T3, 90 h; AID 1885, 2009; 1.4% of 300,000 active;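 active = mean inhibition across valid replicates above about 55%, limit read from the data; inconclusive = mean below that limit but half or more replicates reach it; inactive = mean below it, under half of replicates reach it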;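 note: signal also drops with host cell toxicity which is not excluded here; 0% = plate median of DMSO wells and 100% = zero luminescence signal; higher percent means less beta-gal luminescence so fewer parasites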
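compound dosing = single 50 nL compound addition per well in DMSO | material = NIH/3T3 host cells with β-galactosidase reporter T. cruzi | input = 5,000 host fibroblasts per well | timing = ≥90 h infection period, 3 h prior cell attachment | read-out basis = percent inhibition of parasite-derived β-gal signal | detection = GalScreen β-gal luminescence, detergent lysis, 60 min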
UPR CHOP act: activators of apoptotic CHOP UPR arm, primary screen, cell-based, CHO-CHOP luciferase reporter, luminescence, uHTS | UPR activation; percent of tunicamycin response over DMSO baseline | activation, % at 10 µM | 0.34% of 330,000 active;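 active = at 10 µM dose, activation of 40% or more, normalized to positive control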;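 note: 100% = tunicamycin at 10 µg/mL and 0% = DMSO alone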
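measured by = luciferase luminescence | assay system = CHO-CHOP cells, stable luciferase reporter of PERK-eIF2a-CHOP signalling | amount = 500 reporter cells seeded per well | timing = 6 h compound exposure at 37 °C after overnight seeding | controls = positive tunicamycin 10 µg/mL, negative DMSO alone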
XBP1 UPR activ: activators of adaptive XBP1 UPR arm, primary screen, cell-based, CHO-XBP1 luciferase reporter, luminescence, uHTS; IRE1-XBP1 UPR activation; percent of tunicamycin response, DMSO as zero; activation, % at 20 µM; 0.33% of 330,000 active; AID 463104, 2010;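 active = versus positive control, 20 µM dose yields 30% or more activation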;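 note: 100% = tunicamycin at 10 µg/mL and 0% = DMSO only wells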
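Material: CHO-XBP1 cells stably carrying IRE1-XBP1-driven luciferase reporter | Medium: F12 with 10% serum | Compound dosing: 20 µM single concentration, DMSO 1% | Incubation: Overnight seeding at 37 °C, 6 h compound treatment at 37 °C | Detection: Steady-Glo luminescence read | Read-out basis: % activation of reporter signal versus tunicamycin and DMSO controls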
Mdm2 MdmX PPI: inhibitors of human Mdm2-MdmX association, primary screen, cell-based, luminescence, split luciferase, SaOS-2, uHTS; Protein Mdm4 (Homo sapiens) + E3 ubiquitin-protein ligase Mdm2 (Homo sapiens), …; SaOS-2 split-luciferase Mdm2/MdmX complementation; inhibition, % at 8 µM; 3% of 330,000 active; AID 485346, 2010;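 active = inhibition of at least 50% at 8 µM in the primary screen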
Beta apoptosis: inhibitors of cytokine-induced beta cell apoptosis, primary screen, luminescence; protection from apoptosis, % (test concentration not listed); AID 435005, 2010; INS-1E cytokine-induced death, ATP luminescence, 48 h; percent of positive-control rescue, neutral wells zero; 0.8% of 300,000 active;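 active = Every replicate reaches about 75%, or at least half do and their mean reaches it too, limit read from the data; inconclusive = At least half of replicates reach the limit but their mean does not; inactive = Under half of replicates reach the limit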;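 note: 0% = cytokine-treated negative control wells and 100% = positive control rescue; higher means more ATP so stronger rescue from cytokine killing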
CSC inhib: cancer stem cell viability inhibitors, primary screen, luminescence | cancer stem cell-like cells viability | inhibition, % at 7.5 µM | 1.1% of 300,000 active | AID 2717, 2010; in the data active = inhibition above about 75%; inconclusive = no clear call, values can overlap the other calls; tested in HMLE shEcad cells
An asterisk follows results filed as active; ? = inconclusive; . = no result shown. Only some compounds are listed: those with a hit (about 5% of all), similar ones and a draw of the others.

SMILES	T cruzi inh	UPR CHOP act	XBP1 UPR activ	Mdm2 MdmX PPI	Beta apoptosis	CSC inhib
Cc1ccc2oc(C(=O)N3CCN(Cc4nccn4C)CC3)c(C)c2c1	0	0	-3	13	-6	18
COc1ccc(CNC(=O)Cn2ncn3cccc3c2=O)cc1	-16	1	-4	18	2	.
C=C(C)C1CC=C(CN2CCN(Cc3ccccc3)CC2)CC1 (centres undefined)	57*	2	-4	6	-1	3
Cc1ccc2c(c1)C(=O)C(=O)N2CC(=O)OC(C)C	-23	-3	2	17	-9	1
CCCCOc1ccc(C(=O)NNC(=S)NC(=O)CC)cc1	4	.	.	.	79*	47
O=C(NCCC1CCCCN1S(=O)(=O)c1ccc(F)cc1)C(=O)Nc1ccccc1F (centres undefined)	-7	-1	-4	6	.	-1
O=C(C[C@H]1C[C@H](C(=O)N2CCOCC2)[C@@]2(CCC3CCCC3)c3[nH]c4cc(-c5ccco5)ccc4c3CCN2C1=O)NCc1cccc(C(F)(F)F)c1	.	5	9	41	.	.
Cc1cccnc1NC(=O)/C=C/c1ccc2c(c1)OCO2	-9	4	1	-37	-12	2
O=S(=O)(c1cccs1)N1CCN(CC(O)COc2cc(Cl)ccc2Cl)CC1 (centres undefined)	.	3	-3	15	83*	22
CC(=O)Nc1cccc(OCCCNS(=O)(=O)c2ccc(C#N)cc2)c1	-14	0	-7	16	0	-7
Oc1[nH]c(N=C2N=c3ccccc3=N2)c2ccccc12	51	.	.	.	113*	51
Cc1ccc(NC2=NCC(Cc3ccc(Br)cc3)S2)cc1 (centres undefined)	47	-2	3	19	34	89*
COc1cc(C(=O)OCC(=O)N2CCN(C(C)=O)CC2)ccc1OCC(C)C	-12	0	-3	7	0	-9
O=C(NCc1cccc(OC(F)(F)F)c1)c1cccc2c1C(=O)c1ccc(-c3ccc(F)cc3OCc3ccccc3)cc1S2(=O)=O	.	1	-2	-16	3	.
O=C1CN(C(=O)Cn2ncc(Cl)c(Cl)c2=O)c2ccccc2N1	75*	.	.	.	.	.
Fc1ccccc1Nc1nc(-c2ccncc2)nc2ccccc12	55*	4	6	20	-5	10
CCN(CC)CCSc1nnc2c3ccccc3n(Cc3ccccc3)c2n1	69*	2	2	26	-1	79*
C=C(C)COc1ccc(-c2nc(N)nc(C(F)(F)F)c2-c2ccc(OC)cc2)c(O)c1	56*	0	-3	35	-2	50
CC(Oc1cccc(Cl)c1)C(=O)Nc1cc(S(=O)(=O)N2CCOCC2)ccc1N1CCCCC1 (centres undefined)	47	12	2	42	110*	-3
COc1ccc(/C=N/n2c(=O)[nH]c3c([nH]c4ccc(C)cc43)c2=O)cc1CN1CCOCC1	4	.	.	.	.	.
Cc1ccc(C)c(NC(=S)N(CCc2nc3cc(C)c(C)cc3[nH]2)Cc2cccnc2)c1	66*	1	24	2	-11	14
Cc1nc(-c2ccc(C(=O)Nc3cccc(Br)c3)cc2)cs1	18	3	-3	-220	11	.
CCCCSc1nsc(NC(C)=O)n1	47	4	3	-46	2	-10
Cn1cnnc1SCC(=O)N/N=C/c1ccc(OCC(N)=O)cc1	-11	-1	-4	13	-4	-6
Cc1nc2nc(C)c(NS(=O)(=O)c3ccc(Cl)cc3)c(=O)n2[nH]1	-11	0	0	25	-6	-1
SMILES	T cruzi inh	UPR CHOP act	XBP1 UPR activ	Mdm2 MdmX PPI	Beta apoptosis	CSC inhib
O=C(Cn1c2[n+](c3ccc(C(F)(F)F)cc31)CCCCC2)c1ccc2c(c1)OCCO2	68*	1	2	15	-3	-2
O=C(OCc1ccc(Br)cc1)c1ccncc1	-8	-1	1	-1	-7	-3
Cc1cccc(N(CC(O)CON=C2c3ccccc3-c3ccccc32)S(C)(=O)=O)c1 (centres undefined)	60*	-2	-3	44	-2	5
C/C(O)=C(\C#N)c1nc2ccccc2[nH]1	-7	-2	-1	-24	-5	8
CC(c1nnnn1C(C)(C)C)N(Cc1cccnc1)Cc1ccccc1Cl (centres undefined)	66*	0	0	6	7	-4
O=C(N/N=C/c1cccnc1)c1ccc(NC(=O)C(c2ccccc2)c2ccccc2)cc1	3	-1	-3	7	110*	.
COc1cccc(NC(=S)N(CCc2nc3cc(C)c(C)cc3[nH]2)Cc2cccnc2)c1	-13	2	2	-5	.	.
CCCc1nc(SCC(=O)N2CCCc3ccccc32)c2c(=O)n(C)c(=O)n(C)c2n1	37	5	-2	43	11	7
CCc1c(C)nc2cc(-c3cc(OC)cc(OC)c3)nn2c1N1CCCC1	26	0	7	29	10	83*
CCc1ccc2c(c1)/C(=C/C(=O)c1cccs1)C(=O)N2	-1	-7	-9	47	-11	50
Cc1cccc(Nc2nc(-c3ccncc3)cs2)c1	61*	8	13	4	-11	43
Cc1ccc2ncnc(Nc3ccc(C)c(C)c3)c2c1	3	1	0	33	18	80*
COc1ccc(CN2CCN(CCSc3ccc(C)cc3)CC2)c(OC)c1OC	48	-2	-2	12	123*	36
O=C(NCC(c1ccco1)N1CCN(c2ccccc2)CC1)C(=O)NC1CCCCC1 (centres undefined)	9	0	-3	16	.	-9
CC1=CC(=C(C#N)c2nc3ccccc3s2)C=C(C)N1Cc1ccco1	64*	4	0	26	14	27
N#CCc1cnc2ccccc2n1	10	.	.	.	3	14
CCOc1ccc(OCC)c(NC(=O)CN2CCN(c3cc(C)ccc3C)CC2)c1	70*	2	-5	32	16	50
CC(NC(=O)COC(=O)/C=C/c1ccc2c(c1)OCO2)c1ccccc1 (centres undefined)	.	-2	-4	20	0	1
